Values after ≈ are worked out from the molar mass of the structure shown. Active and inactive are the calls of the source. The rule behind the calls is not given here.
Experiments:
Assay type in all cases: functional
Candida tropicalis = experiment: Antifungal activity against Candida tropicalis ATCC 20336 at 50 mg/ml after 72 hrs by agar diffusion test; details: for zone of inhibition at 50000 µg/mL: ATCC 20336, 72 h, read-out: DIZ
Summary of the method: (§1)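 Agar diffusion: yeasts grown on yeast peptone dextrose agar and fungi on potato dextrose agar. Wells are filled with […] of compound solution in DMSO at various concentrations, and the clear-zone diameter is measured. Bracketed values give the lowest concentration (mg/ml) that produces a zone >11 mm. A first screen is run at 50 mg/ml.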

Staphylococcus aureus = experiment: Antibacterial activity against Staphylococcus aureus NRRL B 313 at 50 mg/ml after 24 hrs by agar diffusion test; details: for zone of inhibition at 50000 µg/mL: NRRL B 313, 24 h, read-out: DIZ
Summary of the method: (§2)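 Agar diffusion: bacteria grown 24 h at 37 °C on nutrient agar. Wells in the agar are filled with […] of compound solution in DMSO at various concentrations. The diameter of the clear zone around the application point is measured. Bracketed values give the lowest concentration (mg/ml) that produces a zone >11 mm. A first screen is run at 50 mg/ml.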

Bacillus cereus = experiment: Antibacterial activity against Bacillus cereus ATCC 11778 at 50 mg/ml after 24 hrs by agar diffusion test; details: for zone of inhibition at 50000 µg/mL: ATCC 11778, 24 h, read-out: DIZ
Summary of the method: (§3)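 Agar diffusion: wells in agar filled with […] DMSO solution of compound at various concentrations; diameter of clear zone around application point measured. Bacteria grown 24 h at 37 °C on nutrient agar. Compounds first screened at 50 mg/ml; those active then tested at lower concentrations. Bracketed value = lowest concentration (mg/ml) giving zone >11 mm, reported only if activity retained at ≤1.25 mg/ml.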

Penicillium chrysogenum = experiment: Antifungal activity against Penicillium chrysogenum CECT 2802 at 50 mg/ml after 72 hrs by agar diffusion test; details: for zone of inhibition at 50000 µg/mL: CECT 2802, 72 h, read-out: DIZ; summary of the method: as §1
Escherichia coli = experiment: Antibacterial activity against Escherichia coli ATCC 8739 at 50 mg/ml after 24 hrs by agar diffusion test; details: for zone of inhibition at 50000 µg/mL: ATCC 8739, 24 h, read-out: DIZ; summary of the method: as §3
Acinetobacter johnsonii = experiment: Antibacterial activity against Acinetobacter johnsonii ATCC 17909 at 50 mg/ml after 24 hrs by agar diffusion test; details: for zone of inhibition at 50000 µg/mL: ATCC 17909, 24 h, read-out: DIZ; summary of the method: as §3
Micrococcus luteus [1] = experiment: Antibacterial activity against Micrococcus luteus ATCC 9631 at 50 mg/ml after 24 hrs by agar diffusion test; details: for zone of inhibition at 50000 µg/mL: ATCC 9631, 24 h, read-out: DIZ; summary of the method: as §3
Priestia megaterium = experiment: Antibacterial activity against Bacillus megaterium NRRL 1353895 at 50 mg/ml after 24 hrs by agar diffusion test; details: for zone of inhibition at 50000 µg/mL: NRRL 1353895, 24 h, read-out: DIZ; summary of the method: as §3
Saccharomyces cerevisiae = experiment: Antifungal activity against Saccharomyces cerevisiae ATCC 9763 at 50 mg/ml after 72 hrs by agar diffusion test; details: for zone of inhibition at 50000 µg/mL: ATCC 9763, 72 h, read-out: DIZ; summary of the method: as §1
Bacillus mycoides = experiment: Antibacterial activity against Bacillus mycoides DSMZ 274 at 50 mg/ml after 24 hrs by agar diffusion test; details: for zone of inhibition at 50000 µg/mL: DSMZ 274, 24 h, read-out: DIZ; summary of the method: as §3
Micrococcus luteus [2] = experiment: Antibacterial activity against Sarcina lutea ATCC 9341 at 50 mg/ml after 24 hrs by agar diffusion test; details: for zone of inhibition at 50000 µg/mL: ATCC 9341, 24 h, read-out: DIZ; summary of the method: as §2
Bacillus subtilis = experiment: Antibacterial activity against Bacillus subtilis ATCC 6633 at 50 mg/ml after 24 hrs by agar diffusion test; details: for zone of inhibition at 50000 µg/mL: ATCC 6633, 24 h, read-out: DIZ; summary of the method: as §3
[3] = test system: Mycobacterium tuberculosis; experiment: Antimycobacterial activity against Mycobacterium tuberculosis H37Rv after 45 days
Summary of the method: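 Canetti proportion method. Compound in DMSO is added to Löwenstein–Jensen egg medium before coagulation (30 min, 85 °C), tested at three levels plus a lower one where needed. Tubes are inoculated with H37Rv at 10⁵ cells/ml and incubated 45 days at 37 °C. Colony counts versus drug-free control give percentage inhibition.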

Bacillus = experiment: Antibacterial activity against Bacillus idosus B 241 at 50 mg/ml after 24 hrs by agar diffusion test; details: for zone of inhibition at 50000 µg/mL: B 241, 24 h, read-out: DIZ; summary of the method: as §3

SMILES | diameter of the inhibition zone (DIZ) (Candida tropicalis) | diameter of the inhibition zone (DIZ) (Staphylococcus aureus) | diameter of the inhibition zone (DIZ) (Bacillus cereus) | diameter of the inhibition zone (DIZ) (Penicillium chrysogenum) | diameter of the inhibition zone (DIZ) (Escherichia coli) | diameter of the inhibition zone (DIZ) (Acinetobacter johnsonii) | diameter of the inhibition zone (DIZ) (Micrococcus luteus [1]) | diameter of the inhibition zone (DIZ) (Priestia megaterium) | diameter of the inhibition zone (DIZ) (Saccharomyces cerevisiae) | diameter of the inhibition zone (DIZ) (Bacillus mycoides) | diameter of the inhibition zone (DIZ) (Micrococcus luteus [2]) | diameter of the inhibition zone (DIZ) (Bacillus subtilis) | MIC [3] | diameter of the inhibition zone (DIZ) (Bacillus) | zone of inhibition at 50000 µg/mL (Staphylococcus aureus) | zone of inhibition at 50000 µg/mL (Bacillus cereus) | zone of inhibition at 50000 µg/mL (Acinetobacter johnsonii) | zone of inhibition at 50000 µg/mL (Bacillus mycoides) | zone of inhibition at 50000 µg/mL (Bacillus subtilis) | zone of inhibition at 50000 µg/mL (Bacillus) | also measured
CC[C@H](CO)NC(=O)c1ccc2ccccc2c1 | inactive | inactive | inactive | inactive | inactive | inactive | inactive | inactive | inactive | inactive | inactive | inactive | > 20.6 µM | inactive |  |  |  |  |  |  | 
CC[C@H](CO)NCc1ccc2ccccc2c1 |  |  |  |  |  |  |  |  |  |  |  |  | > 21.8 µM |  | 19 mm | 14 mm | 17 mm | 17 mm | 19 mm | 19 mm | zone of inhibition at 50000 µg/mL (Candida tropicalis): 10 mm; zone of inhibition at 50000 µg/mL (Penicillium chrysogenum): 35 mm; zone of inhibition at 50000 µg/mL (Escherichia coli): 22 mm; zone of inhibition at 50000 µg/mL (Micrococcus luteus [1]): 19 mm; zone of inhibition at 50000 µg/mL (Priestia megaterium): 17 mm; zone of inhibition at 50000 µg/mL (Saccharomyces cerevisiae): 10 mm; zone of inhibition at 50000 µg/mL (Micrococcus luteus [2]): 17 mm
CC[C@H](CO)/N=C1\C[C@H]2CC[C@]1(C)C2(C)C | inactive | inactive | inactive | inactive | inactive | inactive | inactive |  | inactive |  | inactive | inactive | > 22.4 µM | inactive |  |  |  | 11 mm |  |  | zone of inhibition at 50000 µg/mL (Priestia megaterium): 10 mm
CC[C@H](CO)N(Cc1ccccc1)Cc1ccccc1 |  |  |  | inactive | inactive |  |  | inactive | inactive | inactive |  | inactive | > 18.6 µM |  | 11 mm | 11 mm | 11 mm |  |  | 11 mm | zone of inhibition at 50000 µg/mL (Candida tropicalis): 10 mm; zone of inhibition at 50000 µg/mL (Micrococcus luteus [1]): 12 mm; zone of inhibition at 50000 µg/mL (Micrococcus luteus [2]): 12 mm
CC[C@H](CO)NC(=O)C(C)(C)C | inactive |  |  | inactive | inactive | inactive | inactive | inactive | inactive |  | inactive |  | 28.9 µM (≈ 5 µg/mL) |  | 15 mm | 16 mm |  | 11 mm | 15 mm | 11 mm | 
CC[C@H](CO)NC(=O)c1cccc2ccccc12 | inactive | inactive | inactive | inactive | inactive | inactive | inactive | inactive | inactive | inactive | inactive | inactive | > 20.6 µM | inactive |  |  |  |  |  |  | 
CC[C@H](CO)NCc1ccc2ccc3cccc4ccc1c2c34 |  |  |  |  | inactive |  |  |  |  |  |  |  | 16.5 µM (≈ 5 µg/mL) |  | 13 mm | 14 mm | 14 mm | 15 mm | 14 mm | 30 mm | zone of inhibition at 50000 µg/mL (Candida tropicalis): 40 mm; zone of inhibition at 50000 µg/mL (Penicillium chrysogenum): 14 mm; zone of inhibition at 50000 µg/mL (Micrococcus luteus [1]): 14 mm; zone of inhibition at 50000 µg/mL (Priestia megaterium): 13 mm; zone of inhibition at 50000 µg/mL (Saccharomyces cerevisiae): 35 mm; zone of inhibition at 50000 µg/mL (Micrococcus luteus [2]): 13 mm
CC[C@H](CO)NCc1ccc(-c2ccccc2)cc1 |  |  |  |  |  |  |  |  |  |  |  |  | > 19.6 µM |  | 20 mm | 15 mm | 20 mm | 18 mm | 18 mm | 18 mm | zone of inhibition at 50000 µg/mL (Candida tropicalis): 18 mm; zone of inhibition at 50000 µg/mL (Penicillium chrysogenum): 40 mm; zone of inhibition at 50000 µg/mL (Escherichia coli): 28 mm; zone of inhibition at 50000 µg/mL (Micrococcus luteus [1]): 17 mm; zone of inhibition at 50000 µg/mL (Priestia megaterium): 19 mm; zone of inhibition at 50000 µg/mL (Saccharomyces cerevisiae): 18 mm; zone of inhibition at 50000 µg/mL (Micrococcus luteus [2]): 17 mm
CC[C@H](CO)NCc1ccc(CN[C@H](CC)CO)cc1 | inactive | inactive | inactive | inactive | inactive | inactive | inactive | inactive | inactive | inactive | inactive |  | 17.8 µM (≈ 5 µg/mL) | inactive |  |  |  |  | 10 mm |  | 
CC[C@H](CO)NCc1ccc(-n2ccnc2)cc1 | inactive |  |  |  | inactive |  |  | inactive | inactive |  |  |  | 20.4 µM (≈ 5 µg/mL) |  | 16 mm | 13 mm | 18 mm | 18 mm | 12 mm | 16 mm | zone of inhibition at 50000 µg/mL (Penicillium chrysogenum): 12 mm; zone of inhibition at 50000 µg/mL (Micrococcus luteus [1]): 16 mm; zone of inhibition at 50000 µg/mL (Micrococcus luteus [2]): 18 mm
CC[C@H](CO)NCc1ccncc1 | inactive | inactive | inactive | inactive | inactive | inactive | inactive | inactive | inactive | inactive | inactive | inactive | 27.7 µM (≈ 5 µg/mL) | inactive |  |  |  |  |  |  | 
CC[C@H](CO)Nc1ncccn1 | inactive | inactive |  | inactive | inactive | inactive | inactive | inactive | inactive | inactive | inactive | inactive | > 29.9 µM | inactive |  | 12 mm |  |  |  |  | 
